Laboratory results: ChEMBL document CHEMBL3272180, “A conformational study of beta-phenethanolamine receptor sites. 8. Pharmacological study of 3-isopropylamino-2-phenyl-trans-2-decalols” (1976)
Active and inactive are the calls of the source. The calls are words filed in the database; no cut-off is given here.

Tests used:
Oryctolagus cuniculus [1] = species: Oryctolagus cuniculus; assay: Inhibition of spontaneous contractions in isolated rabbit atria at 1 x 10^-4 M; type: functional; conditions: Cardiac atrium
Rattus norvegicus [2] = species: Rattus norvegicus; assay: (§1) Potentiation of D(-)-norepinephrine-induced contraction in reserpine-treated Sprague-Dawley rat vas deferens assessed as contraction level at 1 x 10^-3 M relative to norepinephrine; type: functional
Method in brief: (§2)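 Rats were reserpinized with 5 mg/kg ip 24 hr before the experiment. Vasa deferentia were then set up in Tyrode's solution at 37°, gassed with 95% O2/5% CO2. Cumulative NE curves over 3×10^-7 to 3×10^-5 M, with test agent present. Isotonic contractions recorded kymographically. Response as percent of NE cumulative maximum; mean ± SE; t test.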

Vas deferens [3] = assay: Inhibition of D(-)-norepinephrine-induced contraction in Sprague-Dawley rat vas deferens assessed as contraction level at 1 x 10^-3 M relative to norepinephrine; type: functional; design: scale not given: the % may be the effect or the level left
Method in brief: (§3)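 Isolated vasa deferentia from male Sprague–Dawley rats (300–350 g) in a 10-ml bath of Tyrode's solution, 37°, gassed with 95% O2/5% CO2. Cumulative NE dose-response curves over 3×10^-7 to 3×10^-5 M, with test agent at 1×10^-4 or 1×10^-3 M. Isotonic contractions recorded kymographically, 5 min between contractions after washout. Response expressed as percent of NE cumulative maximum (=100%), calculated per preparation. PD2 given as mean ± SE of ten curves; t test.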

Vas deferens [4] = assay: Inhibition of norepinephrine uptake in Sprague-Dawley rat vas deferens at 1 x 10^-4 M after 60 mins by fluorometric analysis; type: functional
Method in brief: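 Rat vas deferens pieces (50–60 mg, two per rat) incubated free-floating for 60 min at 37° in oxygenated Tyrode's with NE 1.5×10^-7 M, with or without test agent at 1×10^-4 M. Tissue then washed three times for 5 sec, and total catecholamines estimated fluorometrically by autoanalyzer. Mean ± SE of five experiments; t test vs control.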

[5] = Induction of norepinephrine release in Sprague-Dawley rat vas deferens at 1 x 10^-4 M after 30 mins by fluorometric analysis; type: functional
Method in brief: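 Rat vas deferens pieces incubated 30 min in oxygenated Tyrode's with agent at 1×10^-4 M. Total catecholamines then measured fluorometrically by autoanalyzer. Mean ± SE of five experiments; t test vs control.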

[6] = Potentiation of D(-)-norepinephrine-induced contraction in Sprague-Dawley rat vas deferens assessed as contraction level at 1 x 10^-4 M relative to norepinephrine; type: functional; method in brief: as §3
Canis familiaris [7] = assay: Reduction of blood pressure in mongrel dog at 1 to 2 mg/kg, iv by electrocardiograph analysis; type: functional, organism-based; conditions: Canis lupus familiaris
Method in brief: (§4)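 Dog blood pressure recorded after iv injection via a right femoral vein cannula (1–2 mg/kg), each dose washed in with 0.5 ml saline. Where stated, β blockade with propranolol 2 mg/kg, checked for adequacy with […].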

Rattus norvegicus [8] = species: Rattus norvegicus; assay: (§5) Potentiation of D(-)-norepinephrine-induced contraction in reserpine-treated Sprague-Dawley rat vas deferens assessed as contraction level at 1 x 10^-4 M relative to norepinephrine; type: functional; method in brief: as §2
Rattus norvegicus [9] = species: Rattus norvegicus; assay: Potentiation of D(-)-norepinephrine-induced contraction in reserpine-treated Sprague-Dawley rat vas deferens at 1 x 10^-2 M relative to control; type: functional, tissue-based; method in brief: as §2
Oryctolagus cuniculus [10] = species: Oryctolagus cuniculus; assay: Increase in spontaneous contractions in isolated rabbit atria at 1 x 10^-4 M; type: functional; conditions: Cardiac atrium
Oryctolagus cuniculus [11] = species: Oryctolagus cuniculus; assay: Inhibition of spontaneous contractions in isolated rabbit atria at 1 x 10^-3 M; type: functional; conditions: Cardiac atrium
Canis familiaris [12] = assay: Reduction of diastolic blood pressure in mongrel dog at 2 mg/kg, iv by electrocardiograph analysis in presence of alpha-blocker phenoxybenzamine; type: functional, organism-based; design: dose 2 mg/kg; conditions: Canis lupus familiaris, Artery
Canis familiaris [13] = assay: Induction of beta-adrenergic response in mongrel dog at 2 mg/kg, iv by electrocardiograph analysis in presence of propranolol; type: functional, organism-based; design: dose 2 mg/kg; conditions: Canis lupus familiaris
Canis familiaris [14] = assay: Reduction of pulse pressure in mongrel dog at 2 mg/kg, iv by electrocardiograph analysis in presence of alpha-blocker phenoxybenzamine; type: functional, organism-based; design: dose 2 mg/kg; conditions: Canis lupus familiaris
Canis familiaris [15] = assay: Increase in diastolic blood pressure in mongrel dog at 2 mg/kg, iv by electrocardiograph analysis; type: functional, Canis lupus familiaris, Artery
Canis familiaris [16] = assay: Increase in pulse pressure in mongrel dog at 2 mg/kg, iv by electrocardiograph analysis; type: functional, Canis lupus familiaris
Canis familiaris [17] = assay: Increase in systolic blood pressure in mongrel dog at 2 mg/kg, iv by electrocardiograph analysis; type: functional, Canis lupus familiaris, Artery
Canis familiaris [18] = assay: Induction of beta-adrenergic response in mongrel dog at 2 mg/kg, iv by electrocardiograph analysis; type: functional, organism-based; design: dose 2 mg/kg; conditions: Canis lupus familiaris
Canis familiaris [19] = assay: Reduction of systolic blood pressure in mongrel dog at 2 mg/kg, iv by electrocardiograph analysis in presence of alpha-blocker phenoxybenzamine; type: functional, organism-based; design: dose 2 mg/kg; conditions: Canis lupus familiaris, Artery
[20] = Potentiation of D(-)-norepinephrine-induced contraction in Sprague-Dawley rat vas deferens assessed as contraction level at 1 x 10^-2 M relative to norepinephrine; type: functional
Canis familiaris [21] = assay: Reduction of diastolic blood pressure in mongrel dog at 1 to 2 mg/kg, iv up to 30 mins by electrocardiograph analysis in presence of alpha-blocker phenoxybenzamine; type: functional, Canis lupus familiaris, Artery; conditions: dose mg/kg 1-2
Method in brief: (§6)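 Dogs pretreated with phenoxybenzamine 3 mg/kg as α-blocker, blockade checked with […]. Test agents given iv (1–2 mg/kg) via a femoral vein cannula, washed in with 0.5 ml saline; tracheotomized animals. Systolic, diastolic and pulse pressure followed over an initial 30-sec phase and a second phase of about 30 min.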

Canis familiaris [22] = assay: Reduction of pulse pressure in mongrel dog at 1 to 2 mg/kg, iv up to 30 seconds by electrocardiograph analysis in presence of alpha-blocker phenoxybenzamine; type: functional, organism-based; conditions: Canis lupus familiaris; method in brief: as §6
Canis familiaris [23] = assay: Reduction of systolic blood pressure in mongrel dog at 1 to 2 mg/kg, iv up to 30 mins by electrocardiograph analysis in presence of alpha-blocker phenoxybenzamine; type: functional, Canis lupus familiaris, Artery; conditions: dose mg/kg 1-2; method in brief: as §6
Canis familiaris [24] = assay: Reduction of diastolic blood pressure in mongrel dog at 1 to 2 mg/kg, iv up to 30 seconds by electrocardiograph analysis in presence of alpha-blocker phenoxybenzamine; type: functional, Canis lupus familiaris, Artery; conditions: dose mg/kg 1-2; method in brief: as §6
Canis familiaris [25] = assay: Reduction of blood pressure in mongrel dog at 1 to 2 mg/kg, iv by electrocardiograph analysis in presence of propranolol; type: functional, organism-based; conditions: Canis lupus familiaris; method in brief: as §4
Canis familiaris [26] = assay: Reduction of pulse pressure in mongrel dog at 1 to 2 mg/kg, iv up to 30 mins by electrocardiograph analysis in presence of alpha-blocker phenoxybenzamine; type: functional, Canis lupus familiaris; conditions: dose mg/kg 1-2; method in brief: as §6
Canis familiaris [27] = assay: Reduction of systolic blood pressure in mongrel dog at 1 to 2 mg/kg, iv up to 30 seconds by electrocardiograph analysis in presence of alpha-blocker phenoxybenzamine; type: functional, Canis lupus familiaris, Artery; conditions: dose mg/kg 1-2; method in brief: as §6
Canis familiaris [28] = assay: Reduction of blood pressure in iv dosed mongrel dog by electrocardiograph analysis in presence of hexamethonium and atropine; type: functional, organism-based; conditions: Canis lupus familiaris
[29] = as §1; type: functional; method in brief: as §2
[30] = as §5; type: functional; method in brief: as §2

For CC(C)N[C@@H]1C[C@@H]2CCCC[C@H]2C[C@]1(O)c1ccccc1, the inhibition (Oryctolagus cuniculus [1]) was “Active”, the Activity (Rattus norvegicus [2]) was “Active” and the Activity (Vas deferens [3]) was 85%. The Activity (Vas deferens [4]) was 9.3 µg/g, the Activity [5] was 7.7 µg/g and the Activity [6] was 128%. For the same molecule, the Activity (Canis familiaris [7]) was “Active”, the Activity (Rattus norvegicus [8]) was “Active” and the Activity (Rattus norvegicus [9]) was “Active”.
For CC(C)N[C@@H]1C[C@@H]2CCCC[C@H]2C[C@@]1(O)c1ccccc1, the Activity (Rattus norvegicus [2]) was “Active”, the Activity (Vas deferens [3]) was 16% and the Activity (Vas deferens [4]) was 9.5 µg/g. For the same molecule, the Activity [5] was 8.1 µg/g, the Activity [6] was 94% and the Activity (Oryctolagus cuniculus [10]) was “Active”. For the same molecule, the inhibition (Oryctolagus cuniculus [11]) was “Active”, the Activity (Canis familiaris [7]) was “Active” and the Activity (Rattus norvegicus [8]) was “Active”. For the same molecule, the Activity (Rattus norvegicus [9]) was “Active”.
For CN[C@@H](C)[C@H](O)c1ccccc1 [EPHEDRINE], the Activity (Canis familiaris [12]) was “inactive”, the Activity (Canis familiaris [13]) was “inactive” and the Activity (Canis familiaris [14]) was “inactive”. The Activity (Canis familiaris [15]) was 40 mmHg, the Activity (Canis familiaris [16]) was 40 mmHg and the Activity (Canis familiaris [17]) was 40 mmHg. For the same molecule, the Activity (Canis familiaris [18]) was “Active” and the Activity (Canis familiaris [19]) was “inactive”.
In the case of CC(C)N[C@H](C)[C@H](O)c1ccccc1, the Activity (Rattus norvegicus [2]) is reported as “Active”, the Activity (Vas deferens [4]) is reported as 9.3 µg/g and the Activity [5] is reported as 7.4 µg/g. For the same molecule, the Activity [20] was 70%, the Activity [6] was 145% and the inhibition (Oryctolagus cuniculus [11]) was “Active”. The Activity (Canis familiaris [7]) was “Active”, the Activity (Rattus norvegicus [8]) was “Active” and the Activity (Rattus norvegicus [9]) was “Active”.
In the case of CC(C)N[C@H]1C[C@@H]2CCCC[C@H]2C[C@@]1(O)c1ccccc1, the Activity (Rattus norvegicus [2]) is reported as “Active”, the Activity (Vas deferens [3]) is reported as 10% and the Activity (Canis familiaris [21]) is reported as 30 mmHg. For the same molecule, the Activity (Canis familiaris [22]) was “Active”, the Activity (Canis familiaris [23]) was 15 mmHg and the Activity (Vas deferens [4]) was 9.6 µg/g. The Activity [5] was 7.8 µg/g, the Activity (Canis familiaris [24]) was 50 mmHg and the Activity (Canis familiaris [25]) was “Active”. For the same molecule, the Activity (Canis familiaris [26]) was 15 mmHg, the Activity [6] was 96% and the Activity (Oryctolagus cuniculus [10]) was “Active”. For the same molecule, the inhibition (Oryctolagus cuniculus [11]) was “Active”, the Activity (Canis familiaris [7]) was “Active” and the Activity (Rattus norvegicus [8]) was “Active”. For the same molecule, the Activity (Rattus norvegicus [9]) was “Active” and the Activity (Canis familiaris [27]) was 50 mmHg.
For CC(C)N[C@@H](C)[C@H](O)c1ccccc1, the inhibition (Oryctolagus cuniculus [1]) was “Active”, the Activity (Rattus norvegicus [2]) was “Active” and the Activity (Canis familiaris [21]) was 30 mmHg. The Activity (Canis familiaris [22]) was “Active”, the Activity (Canis familiaris [23]) was 15 mmHg and the Activity (Vas deferens [4]) was 9.2 µg/g. For the same molecule, the Activity [5] was 7 µg/g, the Activity (Canis familiaris [24]) was 50 mmHg and the Activity [20] was 90%. The Activity (Canis familiaris [25]) was “Active”, the Activity (Canis familiaris [26]) was 15 mmHg and the Activity [6] was 158%. The Activity (Canis familiaris [7]) was “Active”, the Activity (Rattus norvegicus [8]) was “Active” and the Activity (Canis familiaris [28]) was “Active”. For the same molecule, the Activity (Rattus norvegicus [9]) was “Active” and the Activity (Canis familiaris [27]) was 50 mmHg.
In the case of CC(C)N[C@H]1C[C@@H]2CCCC[C@H]2C[C@]1(O)c1ccccc1, the Activity [29] is reported as 84%, the Activity (Vas deferens [3]) is reported as 88% and the Activity (Vas deferens [4]) is reported as 9.1 µg/g. The Activity [5] was 7.9 µg/g, the Activity [6] was 132% and the Activity (Oryctolagus cuniculus [10]) was “Active”. For the same molecule, the inhibition (Oryctolagus cuniculus [11]) was “Active”, the Activity (Canis familiaris [7]) was “Active” and the Activity [30] was 130%. For the same molecule, the Activity (Rattus norvegicus [9]) was “Active”.
